Measurements: ChEMBL document CHEMBL3739264, “Synthesis and bio-evaluation of novel quinolino-stilbene derivatives as potential anticancer agents” (Bioorg Med Chem, 2015)
Calls of active or inactive are those of the source. The calls are words filed in the database; no cut-off is given here.

Experiments:
[1] = target: Tubulin (Homo sapiens) (UniProt P68371+Q9H4B7+P0DPH7+P68366+Q13509+Q71U36+P04350+Q3ZCM7+P07437+P68363+Q9BQE3+Q6PEY2+Q13885+Q9BVA1+Q9BUF5); experiment: Inhibition of tubulin (unknown origin) polymerization at 6 to 12 uM measured every 1 min for 1 hr by automated plate reader analysis; format: protein-complex assay
Summary of the method: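 Cell-free assay: 4 mg/ml tubulin in 80 mM PIPES, 2 mM MgCl2, 0.5 mM EGTA, 1 mM GTP, 10% glycerol, pH 6.9, added to wells with ligand pre-warmed 2-3 min at 37°C. A340 read every min for 1 h.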

[2] = test system: HeLa; experiment: Cell cycle arrest in human HeLa cells assessed as accumulation at sub-G1 phase at 6 uM after 24 hrs by flow cytometry analysis relative to control; format: functional
Summary of the method: (§1)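 About 1 × 10^6 cells per plate seeded overnight, then treated with compound and harvested at set times. Cells fixed in 75% ethanol at -20°C for 12-24 h and stained 1 h with 100 µg/ml PI, 100 µg/ml RNase A and 0.3% NP-40 in PBS. DNA content measured by flow cytometry; phase fractions compared with sham-treated cells.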

[3] = test system: HeLa; experiment: Cell cycle arrest in human HeLa cells assessed as accumulation at S phase at 6 uM after 72 hrs by flow cytometry analysis relative to control; format: functional; summary of the method: as §1
[4] = test system: HeLa; experiment: Cell cycle arrest in human HeLa cells assessed as accumulation at G0-G1 phase at 6 uM after 72 hrs by flow cytometry analysis relative to control; format: functional; summary of the method: as §1
[5] = test system: HeLa; experiment: Induction of mitosis arrest in human HeLa cells assessed as disoriented tubulin structure at 6 uM after 12 hrs using DAPI staining by immunofluorescence microscopic analysis; format: functional, cell-based
Summary of the method: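 HeLa cells on coverslips treated 12 h, fixed in ice-cold methanol at -20°C. Stained with anti-α-tubulin and anti-lamin A (primary 1:200 overnight at 4°C, fluorescent secondary 1 h) and DAPI for DNA. Mitotic morphology scored by fluorescence microscopy.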

[6] = test system: MDA-MB-231; experiment: Cell cycle arrest in human MDA-MB-231 cells assessed as accumulation at sub-G1 phase at 6 uM after 24 hrs by flow cytometry analysis relative to control; format: functional
Summary of the method: (§2)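 Cells seeded overnight at about 1 × 10^6 per plate, treated next morning, and harvested at set times. Fixed in 75% ethanol at -20°C for 12-24 h, then stained 1 h in PBS with 0.3% NP-40, 100 µg/ml RNase A and 100 µg/ml propidium iodide. Phase distribution read from DNA content by flow cytometry against sham-treated cells.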

[7] = Cell cycle arrest in human MCF10A cells assessed as accumulation at G2/M phase at 6 uM after 12 hrs by flow cytometry analysis relative to control; format: functional, cell-based; details: MCF-10A; summary of the method: as §1
[8] = test system: HeLa; experiment: Cell cycle arrest in human HeLa cells assessed as accumulation at sub-G1 phase at 6 uM after 72 hrs by flow cytometry analysis relative to control; format: functional; summary of the method: as §1
[9] = Cell cycle arrest in human MCF10A cells assessed as accumulation at sub-G1 phase at 6 uM after 72 hrs by flow cytometry analysis relative to control; format: functional, cell-based; details: MCF-10A; summary of the method: as §1
[10] = test system: MDA-MB-231; experiment: Cell cycle arrest in human MDA-MB-231 cells assessed as accumulation at S phase at 6 uM after 48 hrs by flow cytometry analysis relative to control; format: functional; summary of the method: as §1
[11] = test system: MDA-MB-231; experiment: Cell cycle arrest in human MDA-MB-231 cells assessed as accumulation at G2/M phase at 6 uM after 12 hrs by flow cytometry analysis relative to control; format: functional; summary of the method: as §1
[12] = test system: HeLa; experiment: Cell cycle arrest in human HeLa cells assessed as accumulation at sub-G1 phase at 6 uM after 48 hrs by flow cytometry analysis relative to control; format: functional; summary of the method: as §1
[13] = test system: MDA-MB-231; experiment: Cell cycle arrest in human MDA-MB-231 cells assessed as accumulation at G2/M phase at 6 uM after 48 hrs by flow cytometry analysis relative to control; format: functional; summary of the method: as §1
[14] = Cell cycle arrest in human MCF10A cells assessed as accumulation at sub-G1 phase at 6 uM after 48 hrs by flow cytometry analysis relative to control; format: functional, cell-based; details: MCF-10A; summary of the method: as §1
[15] = Cell cycle arrest in human MCF10A cells assessed as accumulation at S phase at 6 uM after 48 hrs by flow cytometry analysis relative to control; format: functional, cell-based; details: MCF-10A; summary of the method: as §1
[16] = Antiproliferative activity against human MCF10A cells after 72 hrs by SRB assay; format: cell-based; details: MCF-10A
Summary of the method: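 Cells seeded at 4,000-5,000/well for 16 h, then exposed 72 h to serial dilutions of compound in DMSO; sham DMSO as 100% and TCA-treated wells as 0%. Fixed in 10% TCA at 4°C for 1 h, stained with 0.4% SRB for 30 min, dye solubilised in 10 mmol Tris pH 10.5, read at 540 nm. IC50 from sigmoidal dose-response curves; two biological replicates, four technical each.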

[17] = test system: HeLa; experiment: Induction of apoptosis in human HeLa cells assessed as increase of PARP cleavage at 6 uM after 48 hrs by Western blot analysis; format: functional, cell-based
Summary of the method: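 HeLa cells were sham-treated or given 6 µM and collected at set times. Lysed on ice in Tris pH 7.4/NaCl/EDTA/1% Triton X-100 with PMSF and protease inhibitors. 30-40 µg protein run on 8 or 10% gels, blotted to PVDF, probed overnight at 4°C and detected by ECL. Band levels normalized to GAPDH.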

[18] = Cell cycle arrest in human MCF10A cells assessed as accumulation at G0-G1 phase at 6 uM after 48 hrs by flow cytometry analysis relative to control; format: functional, cell-based; details: MCF-10A; summary of the method: as §1
[19] = test system: MDA-MB-231; experiment: Cell cycle arrest in human MDA-MB-231 cells assessed as accumulation at G0-G1 phase at 6 uM after 24 hrs by flow cytometry analysis relative to control; format: functional; summary of the method: as §1
[20] = test system: HeLa; experiment: Induction of DNA damage in human HeLa cells at 6 uM after 48 hrs by immunostaining; format: functional, cell-based
Summary of the method: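 γH2A.X (phospho-Ser139) immunostaining, with HeLa at 6 µM for 24 or 48 h and MDA-MB468 at 1 µM. Cells on coverslips fixed and permeabilized in ice-cold methanol at -20°C. Blocked in 1% FBS, primary antibody 1:200 overnight at 4°C, then fluorophore-conjugated secondary 1 h. DNA counterstained with DRAQ5.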

[21] = test system: MDA-MB-231; experiment: Cell cycle arrest in human MDA-MB-231 cells assessed as accumulation at sub-G1 phase at 6 uM after 48 hrs by flow cytometry analysis relative to control; format: functional; summary of the method: as §2
[22] = test system: HeLa; experiment: Induction of apoptosis in human HeLa cells assessed as membrane blebbing at 6 uM after 48 hrs by time lapse microscopy analysis; format: functional, cell-based
Summary of the method: (§3)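 Treated HeLa cells were followed by time-lapse microscopy, with images taken at set time points.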

[23] = test system: HeLa; experiment: Decrease of Wee-1 level in human HeLa cells at 6 uM after 48 hrs by Western blot analysis
[24] = test system: HeLa; experiment: Cell cycle arrest in human HeLa cells assessed as accumulation at S phase at 6 uM after 12 hrs by flow cytometry analysis relative to control; format: functional; summary of the method: as §1
[25] = Cell cycle arrest in human MCF10A cells assessed as accumulation at G0-G1 phase at 6 uM after 72 hrs by flow cytometry analysis relative to control; format: functional, cell-based; details: MCF-10A; summary of the method: as §1
[26] = test system: HeLa; experiment: Cell cycle arrest in human HeLa cells assessed as accumulation at G2/M phase at 6 uM after 24 hrs by flow cytometry analysis relative to control; format: functional; summary of the method: as §1
[27] = test system: HeLa; experiment: Induction of apoptosis in human HeLa cells assessed as popcorn like morphology at 6 uM after 48 hrs by time lapse microscopy analysis; format: functional, cell-based; summary of the method: as §3

In the case of `FC(F)(F)c1cccc(/C=C\c2cc3ccccc3nc2Cl)c1`, the inhibition [1] is reported as “Active”, the Activity [2] is reported as 17.8% and the Activity [3] is reported as 17.7%. The Activity [4] was 22.9%, the Activity [5] was “Active” and the Activity [6] was 12.8%. The Activity [7] was 11.4%, the Activity [8] was 46% and the Activity [9] was 12.1%. It also gave an Activity [10] of 15.4%, an Activity [11] of 47.4% and an Activity [12] of 40.6%. It also gave an Activity [13] of 18.6%, an Activity [14] of 12.9% and an Activity [15] of 17.9%. The IC50 [16] was 6.01 µM, the Activity [17] was “Active” and the Activity [18] was 63.6%. For the same compound, the Activity [19] was 34%, the Activity [20] was “inactive” and the Activity [21] was 23.8%. The Activity [22] was “Active”, the Activity [23] was “Active” and the Activity [24] was 8.9%. For the same compound, the Activity [25] was 70.6%, the Activity [26] was 56.9% and the Activity [27] was “Active”.
